Measurements: ChEMBL document CHEMBL1795332, “Renin inhibitors for the treatment of hypertension: design and optimization of a novel series of pyridone-substituted piperidines” (Bioorg Med Chem Lett, 2011)
One block for each molecule: values may come before it.

Key:
CYP3A4 [1] = target: T1, CYP3A4 (Homo sapiens, UniProt P08684); assay: Time dependent inhibition of CYP3A4 assessed as conversion of testosterone to 6-beta-hydroxytestosterone at 10 uM relative to control; type: ADME; settings: probe testosterone
T1 sequence (P08684 whole entry): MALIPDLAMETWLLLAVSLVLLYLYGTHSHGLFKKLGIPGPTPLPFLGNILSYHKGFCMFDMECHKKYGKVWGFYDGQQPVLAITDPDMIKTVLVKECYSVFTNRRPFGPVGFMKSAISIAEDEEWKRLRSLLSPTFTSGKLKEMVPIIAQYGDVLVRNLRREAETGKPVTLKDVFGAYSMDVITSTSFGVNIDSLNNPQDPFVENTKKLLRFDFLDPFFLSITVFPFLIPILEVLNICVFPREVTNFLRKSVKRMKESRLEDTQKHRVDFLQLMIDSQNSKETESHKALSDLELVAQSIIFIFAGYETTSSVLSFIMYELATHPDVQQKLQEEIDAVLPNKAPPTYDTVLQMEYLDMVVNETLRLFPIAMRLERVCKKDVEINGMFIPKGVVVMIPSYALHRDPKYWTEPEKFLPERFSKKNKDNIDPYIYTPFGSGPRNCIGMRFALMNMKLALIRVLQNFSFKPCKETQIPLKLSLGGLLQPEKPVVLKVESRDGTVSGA
Outline: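 Rate of CYP3A4 conversion of testosterone (250 μM) to 6-β-hydroxytestosterone measured before and after a 30 min incubation with compound at 10 μM (in DMSO). Difference expressed as % loss.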

Renin [2] = target: T2, Renin (Homo sapiens, UniProt P00797); assay: Inhibition of human recombinant renin using Q-FRET substrate after 3 hrs by fluorescence assay
T2 sequence (P00797 whole entry): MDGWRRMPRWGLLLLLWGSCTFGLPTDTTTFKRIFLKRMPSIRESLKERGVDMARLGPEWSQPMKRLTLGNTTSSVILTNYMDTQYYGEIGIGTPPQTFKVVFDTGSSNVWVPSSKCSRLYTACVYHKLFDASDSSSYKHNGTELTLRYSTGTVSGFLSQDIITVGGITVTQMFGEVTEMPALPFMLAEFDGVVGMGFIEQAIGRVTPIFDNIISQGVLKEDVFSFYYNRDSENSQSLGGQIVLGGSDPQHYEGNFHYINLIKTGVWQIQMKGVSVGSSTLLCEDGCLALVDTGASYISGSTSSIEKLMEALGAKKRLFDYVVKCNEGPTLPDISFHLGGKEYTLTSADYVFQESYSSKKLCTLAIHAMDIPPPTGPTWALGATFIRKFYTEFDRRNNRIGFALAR

[3] = Oral bioavailability in Sprague-Dawley rat at 3 mg/kg; type: ADME, organism-based; settings: in vivo
Renin [4] = target: T2, Renin; assay: Inhibition of renin in human plasma using Q-FRET substrate pretreated for 10 mins before substrate addition measured after 1 hr
CYP3A4 [5] = target: T1, CYP3A4; assay: Reversible inhibition of CYP3A4 assessed as conversion of testosterone to 6-beta-hydroxytestosterone at 10 uM relative to control; type: ADME; settings: probe testosterone
Liver microsomes [6] = assay: Covalent binding in human liver microsomes assessed per mg of protein at 10 uM after 60 mins in presence of NADPH; type: ADME, Microsome; settings: 1 h
Outline: (§1)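 Test compound at 10 μM was incubated for 60 min (n = 3) with human liver microsomes at 1 mg protein/mL, with or without 1 mM NADPH. Covalent binding reported as pmole eq/mg at 1 h.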

[7] = Clearance in cynomolgus monkey at 3 mg/kg, po and 1 mg/kg, iv; type: ADME, organism-based, Macaca fascicularis; settings: in vivo
Rattus norvegicus [8] = assay: Antihypertensive activity in double transgenic rat model assessed as reduction of blood pressure at 10 mg/kg, po; type: functional
[9] = Oral bioavailability in cynomolgus monkey at 3 mg/kg; type: ADME, organism-based, Macaca fascicularis; settings: in vivo
[10] = target: Voltage-gated inwardly rectifying potassium channel KCNH2 (Homo sapiens, UniProt Q12809); assay: Inhibition of human ERG
Voltage-gated inwardly rectifying potassium channel KCNH2, sequence (Q12809 whole entry): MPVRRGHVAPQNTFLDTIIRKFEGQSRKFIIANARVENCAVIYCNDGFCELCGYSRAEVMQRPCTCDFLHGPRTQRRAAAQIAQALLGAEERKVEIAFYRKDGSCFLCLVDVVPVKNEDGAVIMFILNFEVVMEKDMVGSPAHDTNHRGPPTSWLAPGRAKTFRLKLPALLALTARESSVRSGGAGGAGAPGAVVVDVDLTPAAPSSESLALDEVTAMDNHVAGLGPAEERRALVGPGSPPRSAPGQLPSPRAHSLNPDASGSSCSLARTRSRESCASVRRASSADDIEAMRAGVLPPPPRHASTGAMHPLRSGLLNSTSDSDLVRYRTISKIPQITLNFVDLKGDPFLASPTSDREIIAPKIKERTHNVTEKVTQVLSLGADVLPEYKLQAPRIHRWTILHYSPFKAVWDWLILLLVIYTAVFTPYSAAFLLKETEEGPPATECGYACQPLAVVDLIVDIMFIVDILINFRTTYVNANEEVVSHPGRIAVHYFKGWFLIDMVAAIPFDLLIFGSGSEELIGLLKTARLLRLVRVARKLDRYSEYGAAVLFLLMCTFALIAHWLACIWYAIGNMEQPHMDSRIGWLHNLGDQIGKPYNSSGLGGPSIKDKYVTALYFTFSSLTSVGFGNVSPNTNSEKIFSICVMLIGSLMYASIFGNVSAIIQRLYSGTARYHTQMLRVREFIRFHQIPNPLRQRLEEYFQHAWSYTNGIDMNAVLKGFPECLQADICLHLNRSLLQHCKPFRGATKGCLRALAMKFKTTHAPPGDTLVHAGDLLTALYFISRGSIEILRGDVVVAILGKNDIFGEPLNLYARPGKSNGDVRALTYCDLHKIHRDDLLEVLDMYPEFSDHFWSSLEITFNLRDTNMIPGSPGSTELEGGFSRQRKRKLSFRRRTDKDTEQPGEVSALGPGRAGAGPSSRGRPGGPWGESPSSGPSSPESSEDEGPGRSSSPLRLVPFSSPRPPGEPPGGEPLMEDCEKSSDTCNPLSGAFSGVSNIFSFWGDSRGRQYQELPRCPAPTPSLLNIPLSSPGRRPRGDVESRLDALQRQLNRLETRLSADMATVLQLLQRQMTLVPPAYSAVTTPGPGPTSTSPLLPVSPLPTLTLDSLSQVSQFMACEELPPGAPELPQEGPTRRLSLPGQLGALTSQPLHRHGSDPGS

[11] = Volume of distribution at steady state in cynomolgus monkey at 3 mg/kg, po and 1 mg/kg, iv; type: ADME, organism-based, Macaca fascicularis; settings: in vivo, read-out: Vdss
Canis familiaris [12] = assay: Cardiotoxicity in anesthetized, vagotomized and ventilated Mongrel dog assessed as prolongation of QRS intervals at 10 mg/kg, iv after 1.5 hrs relative to baseline; type: toxicity, organism-based, Canis lupus familiaris; set-up: dose 10 mg/kg, route intravenous; settings: in vivo
Outline: (§2)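 Anesthetized, vagotomized, ventilated mongrel dogs received an iv infusion of 10 mpk over 1.5 h. QTc, PR and QRS intervals were recorded as percentage change from baseline, and plasma concentration (µM) was measured.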

Cytochrome P450 3A4 [13] = target: T3, Cytochrome P450 3A4 (Homo sapiens, UniProt P08684); assay: Time dependent inhibition of CYP3A4 assessed as conversion of testosterone to 6-beta-hydroxytestosterone; type: ADME
T3 sequence (P08684 whole entry): as the sequence (P08684 whole entry) above
Outline: (§3)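 Time-dependent CYP3A4 inhibition (testosterone to 6-β-hydroxytestosterone).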

[14] = Plasma concentration in anesthetized, vagotomized and ventilated Mongrel dog at 10 mg/kg, iv after 1.5 hrs; type: ADME, organism-based, Canis lupus familiaris; set-up: dose 10 mg/kg, route intravenous; outline: as §2
[15] = Oral bioavailability in Sprague-Dawley rat at 20 mg/kg; type: ADME, organism-based; settings: in vivo
Rattus norvegicus [16] = assay: Cardiotoxicity in cardiac electrophysiology rat model assessed as prolongation of PR intervals at 10 mg/kg, iv after 0.5 hrs relative to baseline; type: toxicity, organism-based, Heart; set-up: dose 10 mg/kg, route intravenous; settings: in vivo
Outline: (§4)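 Rat electrophysiology model dosed at 10 mpk over 0.5 h. PR and QRS prolongation expressed as percentage change from baseline; plasma concentration (µM) recorded.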

[17] = AUC in Beagle dog at 3 mg/kg, po; type: ADME, organism-based, Canis lupus familiaris; set-up: dose 3 mg/kg, route oral; settings: plasma
Canis familiaris [18] = assay: Cardiotoxicity in anesthetized, vagotomized and ventilated Mongrel dog assessed as prolongation of PR intervals at 10 mg/kg, iv after 1.5 hrs relative to baseline; type: toxicity, organism-based, Canis lupus familiaris; set-up: dose 10 mg/kg, route intravenous; settings: in vivo; outline: as §2
Cytochrome P450 3A4 [19] = target: T3, Cytochrome P450 3A4; assay: Reversible inhibition of CYP3A4 assessed as conversion of testosterone to 6-beta-hydroxytestosterone; type: ADME
Canis familiaris [20] = assay: Cardiotoxicity in anesthetized, vagotomized and ventilated Mongrel dog assessed as prolongation of QTc intervals at 10 mg/kg, iv after 1.5 hrs relative to baseline; type: toxicity, organism-based, Canis lupus familiaris; set-up: dose 10 mg/kg, route intravenous; settings: in vivo; outline: as §2
[21] = Half life in Beagle dog at 3 mg/kg, po and 1 mg/kg, iv; type: ADME, organism-based, Canis lupus familiaris; settings: in vivo
[22] = Oral bioavailability in Beagle dog at 3 mg/kg; type: ADME, organism-based, Canis lupus familiaris; settings: in vivo
[23] = AUC in cynomolgus monkey at 3 mg/kg, po; type: ADME, organism-based, Macaca fascicularis; set-up: dose 3 mg/kg, route oral; settings: plasma
[24] = Clearance in Sprague-Dawley rat at 20 mg/kg, po and 5 mg/kg, iv; settings: in vivo
[25] = Half life in Sprague-Dawley rat at 20 mg/kg, po and 5 mg/kg, iv; settings: in vivo
Liver microsomes [26] = assay: Covalent binding in human liver microsomes assessed per mg of protein at 10 uM after 60 mins in absence of NADPH; type: ADME, Microsome; settings: 1 h; outline: as §1
Rattus norvegicus [27] = assay: Antihypertensive activity in double transgenic rat model assessed as duration in reduction of blood pressure at 10 mg/kg, po; type: functional
Rattus norvegicus [28] = assay: Cardiotoxicity in cardiac electrophysiology rat model assessed as prolongation of QRS intervals at 10 mg/kg, iv after 0.5 hrs relative to baseline; type: toxicity, organism-based, Heart; set-up: dose 10 mg/kg, route intravenous; settings: in vivo; outline: as §4
Cytochrome P450 3A4 [29] = target: T3, Cytochrome P450 3A4; assay: Time dependent inhibition of CYP3A4 assessed as conversion of testosterone to 6-beta-hydroxytestosterone preincubated for 30 mins; type: ADME; outline: as §3
[30] = Plasma concentration in cardiac electrophysiology rat model at 10 mg/kg, iv after 0.5 hrs; type: ADME, organism-based; set-up: dose 10 mg/kg, route intravenous; outline: as §4
[31] = AUC in Sprague-Dawley rat at 20 mg/kg, po; type: ADME, organism-based; set-up: dose 20 mg/kg, route oral; settings: plasma
[32] = Clearance in Beagle dog at 3 mg/kg, po and 1 mg/kg, iv; type: ADME, organism-based, Canis lupus familiaris; settings: in vivo
[33] = Volume of distribution at steady state in Sprague-Dawley rat at 20 mg/kg, po and 5 mg/kg, iv; settings: in vivo, read-out: Vdss
[34] = Volume of distribution at steady state in Beagle dog at 3 mg/kg, po and 1 mg/kg, iv; type: ADME, organism-based, Canis lupus familiaris; settings: in vivo, read-out: Vdss
[35] = Half life in cynomolgus monkey at 3 mg/kg, po and 1 mg/kg, iv; type: ADME, organism-based, Macaca fascicularis; settings: in vivo
[36] = Solubility of the compound in water; type: physicochemical; settings: buffer
[37] = Oral bioavailability in Sprague-Dawley rat at 30 mg/kg; type: ADME, organism-based; settings: in vivo
[38] = target: Voltage-dependent L-type calcium channel subunit alpha-1C (Homo sapiens, UniProt Q13936); assay: Inhibition of human Cav1.2
[39] = target: Sodium channel protein type 5 subunit alpha (Homo sapiens, UniProt Q14524); assay: Inhibition of human Nav1.5
Sodium channel protein type 5 subunit alpha, sequence (Q14524 whole entry): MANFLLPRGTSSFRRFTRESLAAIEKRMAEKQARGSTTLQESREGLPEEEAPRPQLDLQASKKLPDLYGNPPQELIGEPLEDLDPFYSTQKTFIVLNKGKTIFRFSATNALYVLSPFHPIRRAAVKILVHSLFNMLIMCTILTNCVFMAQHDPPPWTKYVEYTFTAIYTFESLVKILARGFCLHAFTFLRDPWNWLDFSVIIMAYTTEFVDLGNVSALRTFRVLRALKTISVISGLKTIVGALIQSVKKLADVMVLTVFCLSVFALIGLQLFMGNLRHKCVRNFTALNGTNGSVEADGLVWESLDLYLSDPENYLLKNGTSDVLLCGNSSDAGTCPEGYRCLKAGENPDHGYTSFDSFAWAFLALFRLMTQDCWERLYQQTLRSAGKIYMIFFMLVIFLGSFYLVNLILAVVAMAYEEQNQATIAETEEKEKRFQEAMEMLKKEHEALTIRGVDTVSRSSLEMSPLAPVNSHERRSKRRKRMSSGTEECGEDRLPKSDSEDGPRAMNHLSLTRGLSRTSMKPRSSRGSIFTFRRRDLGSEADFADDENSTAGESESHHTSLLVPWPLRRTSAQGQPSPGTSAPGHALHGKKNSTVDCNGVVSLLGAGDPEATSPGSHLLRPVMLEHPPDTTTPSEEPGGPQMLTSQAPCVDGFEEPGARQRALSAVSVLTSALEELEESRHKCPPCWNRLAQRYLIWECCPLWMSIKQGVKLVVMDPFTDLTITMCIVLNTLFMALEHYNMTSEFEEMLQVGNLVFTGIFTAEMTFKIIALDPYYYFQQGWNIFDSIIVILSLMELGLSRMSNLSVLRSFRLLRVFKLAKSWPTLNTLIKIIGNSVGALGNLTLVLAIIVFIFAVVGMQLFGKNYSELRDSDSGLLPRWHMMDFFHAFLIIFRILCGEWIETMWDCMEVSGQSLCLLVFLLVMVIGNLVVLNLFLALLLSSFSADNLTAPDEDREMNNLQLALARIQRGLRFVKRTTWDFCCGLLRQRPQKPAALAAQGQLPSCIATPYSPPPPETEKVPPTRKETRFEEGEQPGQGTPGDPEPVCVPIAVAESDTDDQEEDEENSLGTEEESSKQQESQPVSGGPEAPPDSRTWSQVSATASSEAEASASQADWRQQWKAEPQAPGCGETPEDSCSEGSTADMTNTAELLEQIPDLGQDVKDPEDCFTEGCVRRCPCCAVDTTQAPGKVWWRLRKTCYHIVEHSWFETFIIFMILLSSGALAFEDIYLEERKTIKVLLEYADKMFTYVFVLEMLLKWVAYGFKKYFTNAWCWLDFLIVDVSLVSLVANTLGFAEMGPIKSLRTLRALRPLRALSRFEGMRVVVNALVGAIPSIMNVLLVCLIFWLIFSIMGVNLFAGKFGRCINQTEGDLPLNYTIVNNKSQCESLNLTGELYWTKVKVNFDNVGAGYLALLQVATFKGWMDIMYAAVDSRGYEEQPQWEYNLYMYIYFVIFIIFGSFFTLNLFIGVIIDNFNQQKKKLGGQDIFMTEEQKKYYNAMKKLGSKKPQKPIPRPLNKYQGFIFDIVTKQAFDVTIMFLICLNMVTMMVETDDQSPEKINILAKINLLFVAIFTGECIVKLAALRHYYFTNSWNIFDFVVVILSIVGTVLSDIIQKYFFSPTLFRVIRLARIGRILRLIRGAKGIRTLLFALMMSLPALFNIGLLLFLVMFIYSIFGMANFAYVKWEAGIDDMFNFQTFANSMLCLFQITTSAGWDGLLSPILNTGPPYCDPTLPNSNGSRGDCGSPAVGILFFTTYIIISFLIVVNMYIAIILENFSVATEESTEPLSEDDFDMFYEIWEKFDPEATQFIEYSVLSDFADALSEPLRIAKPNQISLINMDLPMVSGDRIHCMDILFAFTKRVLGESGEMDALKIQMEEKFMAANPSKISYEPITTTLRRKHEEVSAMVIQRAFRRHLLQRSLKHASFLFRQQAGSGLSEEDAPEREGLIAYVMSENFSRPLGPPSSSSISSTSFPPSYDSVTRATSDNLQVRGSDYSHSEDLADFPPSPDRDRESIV

SMILES: Cn1ccc([C@H]2CCNC[C@@H]2C(=O)N(Cc2cn(Cc3ccccc3)c3cccc(F)c23)C2CC2)cc1=O
inhibition at 10 µM (CYP3A4 [1]): 43%
IC50 (Renin [2]): 0.02 nM
bioavailability [3]: 16%
IC50 (Renin [4]): 0.62 nM
activity % at 10 µM (CYP3A4 [5]): 19%

SMILES: Cn1ccc([C@H]2CCNC[C@@H]2C(=O)N(Cc2cn(Cc3cccnc3)c3cccc(F)c23)C2CC2)cc1=O
inhibition at 10 µM (CYP3A4 [1]): 44%
IC50 (Renin [2]): 0.88 nM
Ki [10]: 12000 nM
bioavailability [3]: 0%
IC50 (Renin [4]): 2 nM
activity % at 10 µM (CYP3A4 [5]): 61%

SMILES: COCCCn1cc(CN(C(=O)[C@H]2CNCC[C@@H]2c2ccn(C)c(=O)c2)C2CC2)c2ccccc21
inhibition at 10 µM (CYP3A4 [1]): 45%
IC50 (Renin [2]): 2.3 nM
Activity (Canis familiaris [12]): 12%
concentration at 1.5 h [14]: 25 µM
Activity (Rattus norvegicus [16]): 23%
bioavailability [37]: 8%
Activity (Canis familiaris [18]): 14%
Activity (Canis familiaris [20]): 6%
IC50 (Renin [4]): 5.2 nM
IC50 [38]: > 30000 nM
Activity (Rattus norvegicus [28]): 30%
concentration at 0.5 h [30]: 12.7 µM
IC50 [39]: > 30000 nM

SMILES: Cn1ccc([C@H]2CCNC[C@@H]2C(=O)N(Cc2c[nH]c3cccc(F)c23)C2CC2)cc1=O
inhibition at 10 µM (CYP3A4 [1]): 0%
IC50 (Renin [2]): 12 nM
Ki [10]: > 29000 nM
bioavailability [3]: 0%
IC50 (Renin [4]): 8.4 nM
activity % at 10 µM (CYP3A4 [5]): 74%

SMILES: Cn1ccc([C@H]2CCNC[C@@H]2C(=O)N(Cc2cn(Cc3ccncc3)c3cccc(F)c23)C2CC2)cc1=O
inhibition at 10 µM (CYP3A4 [1]): 29%
IC50 (Renin [2]): 0.24 nM
Ki [10]: 15000 nM
bioavailability [3]: 0%
IC50 (Renin [4]): 0.53 nM
activity % at 10 µM (CYP3A4 [5]): 44%

Further lines, with some results ahead:

Activity (Liver microsomes [6]): 34.5 pmolequiv
clearance [7]: 14 mL/min/kg
inhibition at 10 µM (CYP3A4 [1]): 0%
IC50 (Renin [2]): 1 nM
bioavailability [9]: 14%
Vd [11]: 4.8 L/kg
IC50 (Cytochrome P450 3A4 [13]): 20000 nM
concentration at 1.5 h [14]: 9.3 µM
bioavailability [15]: 30%
AUC [17]: 2.1 µM·h
IC50 (Cytochrome P450 3A4 [19]): 6500 nM
half-life [21]: 13.7 h
bioavailability [22]: 36%
AUC [23]: 0.9 µM·h
clearance [24]: 67 mL/min/kg
half-life [25]: 5.2 h
Activity (Liver microsomes [26]): 8.3 pmolequiv
IC50 (Renin [4]): 2.4 nM
IC50 (Cytochrome P450 3A4 [29]): 16000 nM
concentration at 0.5 h [30]: 7.9 µM
AUC [31]: 4.2 µM·h
clearance [32]: 16 mL/min/kg
Vd [33]: 17 L/kg
Vd [34]: 4.5 L/kg
activity % at 10 µM (CYP3A4 [5]): 22%
half-life [35]: 7.8 h
SMILES: COCCCc1cc(CN(C(=O)[C@H]2CNCC[C@@H]2c2ccn(C)c(=O)c2)C2CC2)cc(Br)c1C
Activity (Rattus norvegicus [8]): 35 mmHg
Ki [10]: 18000 nM
Activity (Canis familiaris [12]): 4%
Activity (Rattus norvegicus [16]): 16%
Activity (Canis familiaris [18]): 5%
Activity (Canis familiaris [20]): 0%
Time (Rattus norvegicus [27]): 24 h
Activity (Rattus norvegicus [28]): 14%

inhibition at 10 µM (CYP3A4 [1]): 48%
IC50 (Renin [2]): 0.07 nM
bioavailability [3]: 3%
IC50 (Renin [4]): 0.57 nM
activity % at 10 µM (CYP3A4 [5]): 63%
SMILES: COCCCn1cc(CN(C(=O)[C@H]2CNCC[C@@H]2c2ccn(C)c(=O)c2)C2CC2)c2c(Br)cccc21
Ki [10]: 11000 nM

inhibition at 10 µM (CYP3A4 [1]): 16%
IC50 (Renin [2]): 0.3 nM
concentration at 1.5 h [14]: 15 µM
bioavailability [15]: 24%
IC50 (Renin [4]): 1.3 nM
concentration at 0.5 h [30]: 7.4 µM
activity % at 10 µM (CYP3A4 [5]): 53%
SMILES: COCCCc1cc(Cl)c(Cl)c(CN(C(=O)[C@H]2CNCC[C@@H]2c2ccn(C)c(=O)c2)C2CC2)c1
Ki [10]: 4800 nM
Activity (Canis familiaris [12]): 33%
Activity (Rattus norvegicus [16]): 35%
Activity (Canis familiaris [18]): 50%
Activity (Canis familiaris [20]): 10%
Activity (Rattus norvegicus [28]): 54%

solubility [36]: soluble
SMILES: COCCCc1cc(CN(C(=O)[C@H]2CNCC[C@@H]2c2ccn(C)c(=O)c2)C2CC2)cc(Br)c1C.Cl
